Our source for the Ki and Stability values is ChEMBL document CHEMBL1158485, “Inhibition of glyoxalase I: the first low-nanomolar tight-binding inhibitors” (J Med Chem, 2009).

For one data set, the target named is T1, Glyoxalase I (Saccharomyces cerevisiae S288c, UniProt P50107).
T1 sequence (P50107 whole entry): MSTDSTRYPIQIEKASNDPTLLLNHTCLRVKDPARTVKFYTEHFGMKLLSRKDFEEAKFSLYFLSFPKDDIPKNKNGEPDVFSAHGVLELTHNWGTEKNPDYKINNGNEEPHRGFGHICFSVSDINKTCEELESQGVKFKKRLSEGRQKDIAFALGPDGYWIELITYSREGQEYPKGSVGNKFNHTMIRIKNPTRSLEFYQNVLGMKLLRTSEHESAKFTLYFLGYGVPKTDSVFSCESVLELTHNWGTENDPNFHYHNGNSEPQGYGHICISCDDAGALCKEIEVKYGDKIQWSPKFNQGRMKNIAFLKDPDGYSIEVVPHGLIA
The data set can be described thus: Inhibition of yeast glyoxalase 1. The procedure, abridged:
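Yeast glyoxalase I run at 30 °C in 0.05 M phosphate buffer pH 6.6 with 0.1% BSA. Methylglyoxal (distilled, resin-treated, standardized) was present at up to 6.0 mM and fresh GSH at up to 1.3 mM. Inhibitor solutions were aqueous, adjusted to pH 6.6. Mixtures equilibrated for 6 min, then the initial rate was read as the A240 rise.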

A short description of data set [1]: Stability in presence of equine kidney gamma-glutamyltranspeptidase at pH 8.4 by TLC. It counts as ADME. Put shortly:
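Inhibitor at 10 mM stock in 200 mM 2-amino-2-methyl-1,3-propanediol buffer, incubated at 37 °C with equine kidney γ-GT (0.54 mg/100 μL stock) plus Gly-Gly acceptor (40 mM stock). Breakdown was followed by TLC with UV, iodine and fluorescamine detection.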

SMILES strings stand for the structures. pKi: −log10 of the molar value.

In the case of `N[C@@H](CNC(=O)N[C@@H](CCC(=O)N(O)c1ccc(Br)cc1)C(=O)NCC(=O)O)C(=O)O`, the pKi on Glyoxalase I was 7.49. Further, in data set [1], the Stability result is on record as “Stable”.

Regarding `N[C@@H](CCC(=O)N[C@@H](CSCc1ccc(Br)cc1)C(=O)NCC(=O)O)C(=O)O`, the pKi at Glyoxalase I was 5.20.

Take `N[C@@H](CCC(=O)N[C@@H](CCC(=O)N(O)c1ccc(Br)cc1)C(=O)NCC(=O)O)C(=O)O.O=C(O)C(F)(F)F`: the pKi at Glyoxalase I is 8.21. In data set [1], the Stability result was “Unstable”.

In turn, `N[C@@H](CNC(=O)N[C@@H](CSCc1ccc(Br)cc1)C(=O)NCC(=O)O)C(=O)O` had a negative logarithm of the Ki (pKi) at Glyoxalase I of 4.89.

Take `N[C@@H](CCC(=O)N[C@H](CCC(=O)N(O)c1ccc(Br)cc1)C(=O)NCC(=O)O)C(=O)O.O=C(O)C(F)(F)F`: at Glyoxalase I, the pKi is 5.78. The Stability result in data set [1] is “Stable”.

Turning to `N[C@@H](CCC(=O)N[C@@H](CCN(O)C(=O)c1ccc(Br)cc1)C(=O)NCC(=O)O)C(=O)O.O=C(O)C(F)(F)F`, at Glyoxalase I, the pKi was 6.91. The Stability result in data set [1] was “Stable”.
